Data as given in ChEMBL document CHEMBL1128552, “8-Amino-3-benzyl-1,2,4-triazolo[4,3-a]pyrazines. Synthesis and anticonvulsant activity” (J Med Chem, 1995).

Key:
Rattus norvegicus [1] = assay: The compound was tested for anticonvulsant activity against Maximal Electroshock-Induced Seizures(MES) in Wistar male rat, after peroral administration.; type: functional; conditions: po
Method in brief: (§1)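 Male Wistar rats (Charles River), maximal electroshock seizure test. Compounds given as solutions or fine dispersions in water or 0.5% methylcellulose; poorly soluble samples micronized. Initial screen at 25 mg/kg ip. ED50 is the dose protecting 50% against hind-limb extensor component, calculated by Miller–Tainter method. Either four doses with at least 12 animals each (with standard error), or three doses with six animals each.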

Rattus norvegicus [2] = assay: The compound was tested for anticonvulsant activity against Maximal Electroshock-Induced Seizures(MES) in intraperitoneal administration.; type: functional; conditions: ip; method in brief: as §1
[3] = Dissociation constant was measured; type: physicochemical
[4] = Lipophilicity was measured; type: physicochemical; conditions: octanol/water

SMILES	ED50 (Rattus norvegicus [1]) [mg/kg]	ED50 (Rattus norvegicus [2]) [mg/kg]	pKa [3]	logP [4]
CNc1nccn2c(Cc3cc(F)ccc3F)nnc12	10	4		
Nc1ncnc2c1ncn2Cc1ccccc1F	12	4.5		
CNc1nccn2c(Cc3ccc(F)cc3)nnc12		25		
CNc1nccn2c(Cc3cccc(F)c3)nnc12	20	4		
Nc1nccn2c(Cc3c(F)cccc3F)nnc12	7	4		
Nc1nccn2c(Cc3ccccc3F)nnc12	8	9		
Nc1nccn2c(Cc3cccc(F)c3)nnc12		> 25		
Nc1nccn2c(Cc3ccc(F)cc3)nnc12		> 25		
Nc1nccn2c(Cc3cc(F)ccc3F)nnc12	20	7		
CNc1nccn2c(Cc3ccccc3F)nnc12	2.6	5	4.02	1.56
CNc1nccn2c(Cc3ccccc3)nnc12	16	6		
CNc1nccn2c(Cc3c(F)cccc3F)nnc12	3	2		
O=C1NC(=O)C(c2ccccc2)(c2ccccc2)N1 [PHENYTOIN]	20	10		
CNc1ncnc2c1ncn2Cc1ccccc1F [BW-A78U]	2.5	1.7	3.88	1.86
